Assay results gathered from unrelated publications.
RPS6KA3 N-terminal kinase domain: Ribosomal protein S6 kinase alpha-3, N-terminal kinase domain (RPS6KA3, Homo sapiens, UniProt P51812)
RPS6KA3 C-terminal kinase domain: Ribosomal protein S6 kinase alpha-3, C-terminal kinase domain (RPS6KA3, Homo sapiens, UniProt P51812)
RPS6KA3: Ribosomal protein S6 kinase alpha-3 (RPS6KA3, Homo sapiens, UniProt P51812)

COc1ccc2[nH]c3c4[nH]c5ccc(OC)cc5c4c4c(c3c2c1)C(=O)NC4=O  remaining binding (RPS6KA3 N-terminal kinase domain; binding, competition with immobilised ligand; 1 µM): 21%
Cc1cc(O)c(-c2ccc([C@@H](C)CN(C)C)cc2)c2c1[nH]c(=O)c1sccc12  inhibition (RPS6KA3 C-terminal kinase domain; enzyme activity, inhibitor; 0.1 µM): -17.5%
COc1ccc2oc(-c3ccc4nc(N)oc4c3)c/c(=N\c3ccccc3NC(=O)CCN)c2c1  remaining binding (RPS6KA3; binding; 1 µM): 98%
N#Cc1ccc(NC(=O)Nc2ccccc2)cc1  remaining binding (RPS6KA3 N-terminal kinase domain; cell-free assay, competition with immobilised ligand; 25 µM): 90%
CC(C)S(=O)(=O)c1ccc2nccc(Nc3ccc4sc(C5CCCC5)nc4c3)c2c1  activity vs control (RPS6KA3; enzyme activity, inhibitor; 1 µM): 113%
CN1CCN(C(=O)c2ccc(NC(=O)Nc3ccc(N(C)c4ccnc(Nc5ccc(CS(C)(=O)=O)cc5)n4)cc3)cc2)CC1  remaining binding (RPS6KA3 C-terminal kinase domain; binding, competition with immobilised ligand; 1 µM): 86%
C#Cc1cc(-c2cc(Nc3nc(N[C@@H](C)c4ccc(F)cn4)ncc3Cl)n[nH]2)ccc1C=O  inhibition (RPS6KA3; enzyme activity, inhibitor; 0.2 µM): 39.8%
CCCCC(=O)Nc1ccc(-c2ccc3ncn(CCC)c(=O)c3c2)cn1  remaining binding (RPS6KA3 C-terminal kinase domain; binding, competition with immobilised ligand; 0.5 µM): 99%
